Columns and labels:
[1] = Partition coefficient (logP); type: physicochemical; conditions: octanol/water
Summary of the method: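 Lipophilicity (log P) estimated by HPLC analysis.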

Glutamate NMDA receptor = assay: In vitro binding to N-methyl-D-aspartate glutamate receptor using [3H]MK-801 (1 nM) and rat brain membrane suspensions
Summary of the method: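 Test compounds displaced the radioligand, and IC₅₀ values were read from displacement curves. Ki was calculated from IC₅₀ by the Cheng–Prusoff method. Values are means of at least three experiments, with standard deviation.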

| Structure (SMILES) | logP [1] | Ki (Glutamate NMDA receptor) [nM] |
| --- | --- | --- |
| CSc1ccc(Cl)c(NC(=N)N(C)c2cc(C)cc(C)c2)c1 | 3.12 | 14 |
| CSc1cccc(N(C)C(=N)Nc2cc(SC)ccc2Cl)c1 [CNS-5161] | 2.68 | 1.87 |
| CSc1ccc(Cl)c(NC(=N)N(C)c2cccc(I)c2)c1 | 2.91 | 3.48 |
| CN(C(=N)Nc1cccc2ccccc12)c1cccc(I)c1 | 2.94 | 4.65 |
| CN(C(=N)Nc1cccc2ccccc12)c1cccc(F)c1 | 2.31 | 839 |

Results, then the compound that gave them:

| logP [1] | Ki (Glutamate NMDA receptor) [nM] | Structure (SMILES) |
| --- | --- | --- |
| 2.94 | 21.9 | Cc1cc(C)cc(N(C)C(=N)Nc2cccc3ccccc23)c1 |
| 2.26 | 43.5 | COc1cccc(N(C)C(=N)Nc2cccc3ccccc23)c1 |
| 2.34 | – | CSc1ccc(Cl)c(NC(=N)N(C)c2cccc(F)c2)c1 |
| 3 | 6.28 | CCc1cccc(N(C)C(=N)Nc2cc(SC)ccc2Cl)c1 |
| 2.34 | 5.2 | COc1cccc(N(C)C(=N)Nc2cc(SC)ccc2Cl)c1 |
